In ChEMBL document CHEMBL2331439 (J Med Chem, 2013):

Legend:
[1] = molecular target: Mitogen-activated protein kinase 8 (Homo sapiens) (UniProt P45983); experiment: Inhibition of recombinant MAPK8 (unknown origin) at 5 uM by FRET-based Z'-LYTE assay
How it was run: (§1)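 Single-point panel screen at 5 μM in duplicate. ATP is at the apparent Km of each kinase, and the Z'-LYTE FRET peptide substrate is used. Each point has two control wells: a protease control for interference with development and a fluorescence control for interference with the FRET read-out. Values above 100% are treated as maximal inhibition and values below 0% as none.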

[2] = molecular target: Mitogen-activated protein kinase 1 (Homo sapiens, UniProt P28482); experiment: Inhibition of recombinant ERK2 (unknown origin) by FRET-based Z'-LYTE assay
[3] = molecular target: Receptor-type tyrosine-protein kinase FLT3 (Homo sapiens) (UniProt P36888); experiment: Inhibition of recombinant FLT3 (unknown origin) at 5 uM by FRET-based Z'-LYTE assay; how it was run: as §1
[4] = molecular target: Mitogen-activated protein kinase 14 (Homo sapiens, UniProt Q16539); experiment: Inhibition of recombinant MAPK14 (unknown origin) at 5 uM by cascade reaction assay
[5] = molecular target: Phosphatidylinositol 4,5-bisphosphate 3-kinase catalytic subunit gamma isoform (Homo sapiens) (UniProt P48736); experiment: Inhibition of recombinant PIK3CG (unknown origin) at 5 uM after 1 hr by FRET-based adapta assay
How it was run: (§2)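 After inhibitor and all reaction components are added, the reaction runs for 1 h. ADP formed by the kinase displaces an antibody-tracer complex, so reduced ADP gives a high TR-FRET signal. Inhibition is calculated against a control.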

[6] = molecular target: Serine/threonine-protein kinase pim-1 (Homo sapiens) (UniProt P11309); experiment: Inhibition of recombinant PIM1 (unknown origin) at 5 uM by FRET-based Z'-LYTE assay; how it was run: as §1
[7] = molecular target: CDK9/cyclin T1 (Homo sapiens) (UniProt O60563+P50750); experiment: Inhibition of recombinant CDK9/cyclin T1 (unknown origin) at 5 uM after 1 hr by FRET-based adapta assay; format: protein-complex assay; how it was run: as §2
[8] = molecular target: Aurora kinase A (Homo sapiens) (UniProt O14965); experiment: Inhibition of recombinant AURKA (unknown origin) at 5 uM by FRET-based Z'-LYTE assay; how it was run: as §1
[9] = molecular target: Tyrosine-protein kinase BTK (Homo sapiens) (UniProt Q06187); experiment: Inhibition of recombinant BTK (unknown origin) at 5 uM by FRET-based Z'-LYTE assay; how it was run: as §1
[10] = molecular target: Serine/threonine-protein kinase PAK 4 (Homo sapiens) (UniProt O96013); experiment: Inhibition of recombinant PAK4 (unknown origin) at 5 uM by FRET-based Z'-LYTE assay; how it was run: as §1
[11] = molecular target: Tyrosine-protein kinase JAK3 (Homo sapiens) (UniProt P52333); experiment: Inhibition of recombinant JAK3 (unknown origin) at 5 uM by FRET-based Z'-LYTE assay; how it was run: as §1

Chain of Mitogen-activated protein kinase 14 (Q16539 whole entry, canonical isoform): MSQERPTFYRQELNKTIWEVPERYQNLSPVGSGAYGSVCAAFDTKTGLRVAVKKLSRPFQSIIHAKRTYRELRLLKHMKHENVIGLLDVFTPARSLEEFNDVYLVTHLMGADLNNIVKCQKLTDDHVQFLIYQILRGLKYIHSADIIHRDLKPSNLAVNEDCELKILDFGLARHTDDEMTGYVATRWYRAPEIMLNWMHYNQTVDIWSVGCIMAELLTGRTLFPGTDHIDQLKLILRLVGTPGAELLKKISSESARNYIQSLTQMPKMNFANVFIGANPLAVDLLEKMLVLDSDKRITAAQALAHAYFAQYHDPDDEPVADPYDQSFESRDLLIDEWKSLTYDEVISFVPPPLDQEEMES
Chain of Mitogen-activated protein kinase 8 (Homo sapiens) (P45983 whole entry): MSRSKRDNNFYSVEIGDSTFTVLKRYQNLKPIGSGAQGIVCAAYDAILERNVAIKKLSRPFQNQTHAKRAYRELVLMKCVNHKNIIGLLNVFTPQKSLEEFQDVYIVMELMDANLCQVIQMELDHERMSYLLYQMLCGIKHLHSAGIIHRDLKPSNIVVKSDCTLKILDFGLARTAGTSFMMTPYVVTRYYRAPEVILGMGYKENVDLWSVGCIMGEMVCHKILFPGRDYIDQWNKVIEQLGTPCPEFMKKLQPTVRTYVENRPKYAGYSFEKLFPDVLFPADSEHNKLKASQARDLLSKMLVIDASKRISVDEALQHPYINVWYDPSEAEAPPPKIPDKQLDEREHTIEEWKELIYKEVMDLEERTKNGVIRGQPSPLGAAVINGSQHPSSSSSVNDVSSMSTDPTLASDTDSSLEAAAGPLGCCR
Chain of Serine/threonine-protein kinase pim-1 (Homo sapiens) (P11309 whole entry, looked up): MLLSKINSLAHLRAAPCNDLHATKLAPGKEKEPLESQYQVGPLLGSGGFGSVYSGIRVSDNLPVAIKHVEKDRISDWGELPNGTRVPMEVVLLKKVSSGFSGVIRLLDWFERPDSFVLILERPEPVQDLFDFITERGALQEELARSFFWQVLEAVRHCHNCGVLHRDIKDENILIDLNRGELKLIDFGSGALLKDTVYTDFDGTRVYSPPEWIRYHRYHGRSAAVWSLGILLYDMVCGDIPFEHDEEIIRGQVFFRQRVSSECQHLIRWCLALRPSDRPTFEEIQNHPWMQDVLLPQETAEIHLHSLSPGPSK
Chain of Aurora kinase A (Homo sapiens) (O14965 whole entry): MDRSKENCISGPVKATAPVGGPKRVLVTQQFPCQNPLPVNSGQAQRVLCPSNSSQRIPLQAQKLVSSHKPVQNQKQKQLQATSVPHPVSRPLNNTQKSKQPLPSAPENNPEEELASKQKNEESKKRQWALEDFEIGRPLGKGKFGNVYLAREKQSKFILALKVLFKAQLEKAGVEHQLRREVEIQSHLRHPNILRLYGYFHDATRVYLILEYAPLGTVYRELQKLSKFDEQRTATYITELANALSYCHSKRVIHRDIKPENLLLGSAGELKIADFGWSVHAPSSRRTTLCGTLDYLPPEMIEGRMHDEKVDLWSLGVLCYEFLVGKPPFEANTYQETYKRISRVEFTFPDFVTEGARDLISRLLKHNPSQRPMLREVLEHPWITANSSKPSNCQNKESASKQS
Chain of Phosphatidylinositol 4,5-bisphosphate 3-kinase catalytic subunit gamma isoform (Homo sapiens) (P48736 whole entry, looked up, canonical isoform): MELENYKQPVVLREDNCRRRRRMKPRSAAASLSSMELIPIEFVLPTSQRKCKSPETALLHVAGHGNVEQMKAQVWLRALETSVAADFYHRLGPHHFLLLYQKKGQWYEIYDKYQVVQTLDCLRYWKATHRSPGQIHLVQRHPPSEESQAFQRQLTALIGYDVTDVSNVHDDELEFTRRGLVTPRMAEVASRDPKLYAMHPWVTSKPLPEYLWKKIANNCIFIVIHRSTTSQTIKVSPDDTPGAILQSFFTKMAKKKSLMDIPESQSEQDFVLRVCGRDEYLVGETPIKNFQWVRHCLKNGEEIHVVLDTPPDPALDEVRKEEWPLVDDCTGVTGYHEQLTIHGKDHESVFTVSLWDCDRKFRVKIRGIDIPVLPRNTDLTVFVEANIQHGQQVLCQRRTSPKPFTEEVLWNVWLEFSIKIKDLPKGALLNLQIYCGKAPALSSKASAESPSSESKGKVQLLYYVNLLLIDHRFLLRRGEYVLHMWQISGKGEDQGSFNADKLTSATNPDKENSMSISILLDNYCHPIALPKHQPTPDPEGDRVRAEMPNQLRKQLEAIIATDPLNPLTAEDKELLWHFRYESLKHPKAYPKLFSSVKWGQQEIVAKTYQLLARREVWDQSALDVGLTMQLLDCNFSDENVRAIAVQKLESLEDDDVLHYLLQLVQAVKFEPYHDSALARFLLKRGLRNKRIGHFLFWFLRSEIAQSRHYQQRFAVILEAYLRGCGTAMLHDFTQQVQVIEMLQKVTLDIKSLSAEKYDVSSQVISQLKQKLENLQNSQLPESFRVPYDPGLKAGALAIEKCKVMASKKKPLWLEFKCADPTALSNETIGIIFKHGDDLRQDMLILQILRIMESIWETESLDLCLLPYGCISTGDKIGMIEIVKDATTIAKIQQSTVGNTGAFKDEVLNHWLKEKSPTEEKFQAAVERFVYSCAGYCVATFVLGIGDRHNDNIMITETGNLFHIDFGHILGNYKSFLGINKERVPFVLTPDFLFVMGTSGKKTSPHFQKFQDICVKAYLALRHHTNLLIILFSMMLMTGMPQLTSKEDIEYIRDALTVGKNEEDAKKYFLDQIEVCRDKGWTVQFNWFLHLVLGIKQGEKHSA
Chain of Serine/threonine-protein kinase PAK 4 (Homo sapiens) (O96013 whole entry, looked up): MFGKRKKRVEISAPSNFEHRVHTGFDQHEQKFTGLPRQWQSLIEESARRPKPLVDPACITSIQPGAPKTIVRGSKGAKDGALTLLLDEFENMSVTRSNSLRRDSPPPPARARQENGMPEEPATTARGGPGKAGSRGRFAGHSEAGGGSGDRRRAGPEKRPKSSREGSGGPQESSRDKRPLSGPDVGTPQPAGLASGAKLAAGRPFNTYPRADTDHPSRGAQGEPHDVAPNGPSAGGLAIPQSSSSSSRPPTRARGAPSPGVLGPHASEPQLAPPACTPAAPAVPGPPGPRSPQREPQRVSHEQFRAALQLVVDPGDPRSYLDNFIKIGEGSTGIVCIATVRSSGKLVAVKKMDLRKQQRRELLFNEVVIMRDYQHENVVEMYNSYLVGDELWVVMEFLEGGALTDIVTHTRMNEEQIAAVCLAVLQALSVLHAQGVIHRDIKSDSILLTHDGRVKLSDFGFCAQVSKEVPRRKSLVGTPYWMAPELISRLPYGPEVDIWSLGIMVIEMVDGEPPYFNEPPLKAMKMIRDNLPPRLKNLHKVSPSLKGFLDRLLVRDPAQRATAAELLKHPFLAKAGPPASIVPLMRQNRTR
Chain of Receptor-type tyrosine-protein kinase FLT3 (Homo sapiens) (P36888 whole entry): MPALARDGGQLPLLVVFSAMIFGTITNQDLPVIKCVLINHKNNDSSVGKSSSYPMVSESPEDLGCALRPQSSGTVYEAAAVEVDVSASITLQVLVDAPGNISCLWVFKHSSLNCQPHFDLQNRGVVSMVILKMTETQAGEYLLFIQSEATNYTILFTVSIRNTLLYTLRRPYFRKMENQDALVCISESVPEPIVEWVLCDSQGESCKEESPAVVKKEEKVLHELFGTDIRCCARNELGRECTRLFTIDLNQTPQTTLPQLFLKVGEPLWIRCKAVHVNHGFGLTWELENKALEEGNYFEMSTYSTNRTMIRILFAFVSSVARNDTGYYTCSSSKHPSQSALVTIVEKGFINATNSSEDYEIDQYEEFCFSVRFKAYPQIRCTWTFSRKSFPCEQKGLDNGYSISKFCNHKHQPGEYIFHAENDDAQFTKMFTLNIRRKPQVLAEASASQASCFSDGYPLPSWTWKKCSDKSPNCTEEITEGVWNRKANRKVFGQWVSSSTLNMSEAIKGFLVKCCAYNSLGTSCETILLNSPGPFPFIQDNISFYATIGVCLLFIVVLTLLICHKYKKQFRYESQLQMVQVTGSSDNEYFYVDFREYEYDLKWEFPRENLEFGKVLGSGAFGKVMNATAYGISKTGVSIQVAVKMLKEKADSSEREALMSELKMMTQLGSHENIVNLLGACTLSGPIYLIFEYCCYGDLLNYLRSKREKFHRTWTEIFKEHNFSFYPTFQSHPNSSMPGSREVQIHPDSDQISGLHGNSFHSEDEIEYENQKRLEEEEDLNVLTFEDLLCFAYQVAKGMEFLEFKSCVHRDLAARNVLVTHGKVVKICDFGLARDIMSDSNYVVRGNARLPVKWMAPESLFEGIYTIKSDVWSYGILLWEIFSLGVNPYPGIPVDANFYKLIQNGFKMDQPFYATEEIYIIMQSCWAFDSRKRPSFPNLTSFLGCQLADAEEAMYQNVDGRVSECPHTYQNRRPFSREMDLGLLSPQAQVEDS
Chain of Tyrosine-protein kinase BTK (Homo sapiens) (Q06187 whole entry): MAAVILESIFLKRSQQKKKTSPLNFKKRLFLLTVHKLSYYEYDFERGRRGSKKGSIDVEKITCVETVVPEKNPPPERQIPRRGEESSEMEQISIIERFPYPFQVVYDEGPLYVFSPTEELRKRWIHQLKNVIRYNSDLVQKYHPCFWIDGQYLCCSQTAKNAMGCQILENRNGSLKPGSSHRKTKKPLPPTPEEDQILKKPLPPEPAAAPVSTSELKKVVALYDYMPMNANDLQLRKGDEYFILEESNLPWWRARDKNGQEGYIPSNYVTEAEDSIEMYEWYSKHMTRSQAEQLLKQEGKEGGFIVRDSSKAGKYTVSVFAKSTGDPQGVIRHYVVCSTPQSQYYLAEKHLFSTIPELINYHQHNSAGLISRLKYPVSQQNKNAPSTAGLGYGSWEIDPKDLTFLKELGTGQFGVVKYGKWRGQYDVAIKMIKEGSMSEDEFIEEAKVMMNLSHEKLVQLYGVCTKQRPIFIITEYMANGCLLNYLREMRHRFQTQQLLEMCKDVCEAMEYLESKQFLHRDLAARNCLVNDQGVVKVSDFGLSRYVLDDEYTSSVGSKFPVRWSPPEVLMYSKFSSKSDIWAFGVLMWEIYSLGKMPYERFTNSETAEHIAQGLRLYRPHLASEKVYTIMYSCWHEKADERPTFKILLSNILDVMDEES

inhibition [1]: 16%
IC50 [2]: 4 µM
inhibition [3]: 69%
inhibition [4]: 104%
inhibition [5]: 34%
inhibition [6]: 10%
inhibition [7]: 26%
inhibition [8]: 77%
inhibition [9]: 44%
inhibition [10]: 18%
inhibition [11]: 15%
Compound: O=C1/C(=C/c2ccccn2)CNC/C1=C\c1ccccn1
